Activity calls are given as the source filed them. No cut-off for these calls is given here.
Assays:
[1] = system: LNCaP; assay: Antiproliferative activity against human LNCAP cells assessed as decrease in cell viability at 10 to 20 uM after 24 to 48 hrs by MTT assay; type: functional, cell-based
Outline: (§1)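 LNCaP cells grown in RPMI1640 with 10% FBS at 37 °C, 5% CO2. Seeded at 2 × 10^4 cells/500 µl in 24-well plates the day before treatment, then exposed to 10 or 20 µM for 24 or 48 h. MTT was added for a further 1 h, cells lysed and A595 read. Viability given as % of DMSO-treated control. Mean of at least three independent experiments.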

[2] = Inhibition of rat liver CK2 using RRRADDSDDDDD as substrate
[3] = Inhibition of CK2
[4] = system: LNCaP; assay: Induction of apoptosis in human LNCAP cells assessed as PARP cleavage at 10 uM after 24 hrs by Western blot analysis; type: functional, cell-based
Outline: (§2)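 LNCaP cells treated 24 h at 10 or 20 µM, then lysed in RIPA buffer with protease inhibitors and protein measured by Bradford. Extracts (150 µg) run on 7.5% SDS-PAGE and tank-blotted to PVDF. Probed overnight at 4 °C with polyclonal rabbit anti-PARP (1:1000), detected with peroxidase anti-rabbit and chemiluminescence. Full-length and 85 kDa fragment scored.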

[5] = system: LNCaP; assay: Antiproliferative activity against human LNCAP cells after 24 to 48 hrs by MTT assay; type: functional; conditions: read-out: LD50 (the source's name)
Outline: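 LNCaP cells were grown in RPMI1640 with 10% FBS at 37 °C under 5% CO2, and 2 × 10^4 cells/well were seeded the day before treatment. Cells were exposed to 10 or 20 compound for 24 and 48 h. MTT (5 mg/ml) was then added for 1 h, cells were lysed, and A595 was read. Viable cells were expressed as % of DMSO-treated control, mean of ≥3 independent experiments.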

[6] = system: LNCaP; assay: Antiproliferative activity against human LNCAP cells after 24 by MTT assay; type: functional; conditions: read-out: LD50 (the source's name)
Outline: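 LNCaP cells were grown in RPMI1640 with 10% FBS at 37 °C under 5% CO2, and 2 × 10^4 cells/well were seeded the day before. Cells were treated with 3–10 µM for 24 h. MTT (5 mg/ml) was then added for 1 h, cells were lysed, and absorbance was read at 595 nm. Viability was expressed as % of DMSO control. LD50 was calculated by curve fitting, mean of ≥3 independent experiments.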

[7] = system: LNCaP; assay: Induction of apoptosis in human LNCAP cells assessed as PARP cleavage at 20 uM after 24 hrs by Western blot analysis; type: functional, cell-based; outline: as §2
[8] = system: LNCaP; assay: Induction of apoptosis in human LNCAP cells assessed as PARP cleavage after 24 hrs by Western blot analysis; type: functional, cell-based; outline: as §2
[9] = system: LNCaP; assay: Antiproliferative activity against human LNCAP cells assessed as decrease in cell viability at 10 uM after 48 hrs by MTT assay; type: functional; outline: as §1
[10] = system: LNCaP; assay: Antiproliferative activity against human LNCAP cells assessed as decrease in cell viability at 20 uM after 48 hrs by MTT assay; type: functional; outline: as §1

SMILES	Activity [4]	CC50 [5]	CC50 [6]	Activity [7]	further results
CN(C)c1nc2c(Br)c(Br)c(Br)c(Br)c2n1CC(=O)O	inactive	–	–	–	Activity [1]: inactive; Ki [2]: 0.25 µM; IC50 [3]: 0.27 µM
CN(C)c1nc2c(Br)c(Br)c(Br)c(Br)c2[nH]1	–	–	–	–	Ki [3]: 0.04 µM
NCCNc1nc2c(Br)c(Br)c(Br)c(Br)c2[nH]1	Active	< 10 µM	7.22 µM	Active	Activity [8]: Dose-dependent effect
O=C(O)CCCSc1nc2c(Br)c(Br)c(Br)c(Br)c2[nH]1	inactive	–	–	–	Activity [1]: inactive; IC50 [3]: 0.27 µM
Ic1c(I)c(I)c2[nH]cnc2c1I	–	–	–	Active	Activity [9]: 20%; Activity [10]: 20%
NCCCNc1nc2c(Br)c(Br)c(Br)c(Br)c2[nH]1	–	< 10 µM	–	Active	–
CN(C)CCNc1nc2c(I)c(I)c(I)c(I)c2[nH]1	–	< 10 µM	7.37 µM	Active	–
NCCNc1nc2c(I)c(I)c(I)c(I)c2[nH]1	–	< 10 µM	–	Active	–
Brc1c(Br)c(Br)c2[nH]cnc2c1Br	–	–	–	Active	Activity [9]: 20%; Activity [10]: 20%
Cn1c(NCCN)nc2c(Br)c(Br)c(Br)c(Br)c21	inactive	< 10 µM	–	inactive	–
CN(C)CCNc1nc2c(Br)c(Br)c(Br)c(Br)c2[nH]1	–	< 10 µM	9.37 µM	Active	Ki [2]: 0.16 µM
NCCCCNc1nc2c(Br)c(Br)c(Br)c(Br)c2[nH]1	inactive	< 10 µM	–	inactive	Activity [9]: 20%; Activity [10]: 20%
Cn1c(NCCN)nc2c(I)c(I)c(I)c(I)c21	inactive	< 10 µM	4.75 µM	inactive	–
